Experimental data from ChEMBL document CHEMBL2010712, “Design and synthesis of orally available MEK inhibitors with potent in vivo antitumor efficacy” (Bioorg Med Chem Lett, 2012).
pEC50, pIC50: −log10 of the molar value. The source made the active and inactive calls. The rule behind the calls is not given here.

Columns and labels:
[1] = target: T1, Dual specificity mitogen-activated protein kinase kinase 1 (Homo sapiens, UniProt Q02750); assay: Inhibition of MEK1-mediated ERK1 phosphorylation using IPTTPITTYFFFK-5FAM-COOH as substrate by fluorescent polarization assay
T1 sequence (Q02750 whole entry): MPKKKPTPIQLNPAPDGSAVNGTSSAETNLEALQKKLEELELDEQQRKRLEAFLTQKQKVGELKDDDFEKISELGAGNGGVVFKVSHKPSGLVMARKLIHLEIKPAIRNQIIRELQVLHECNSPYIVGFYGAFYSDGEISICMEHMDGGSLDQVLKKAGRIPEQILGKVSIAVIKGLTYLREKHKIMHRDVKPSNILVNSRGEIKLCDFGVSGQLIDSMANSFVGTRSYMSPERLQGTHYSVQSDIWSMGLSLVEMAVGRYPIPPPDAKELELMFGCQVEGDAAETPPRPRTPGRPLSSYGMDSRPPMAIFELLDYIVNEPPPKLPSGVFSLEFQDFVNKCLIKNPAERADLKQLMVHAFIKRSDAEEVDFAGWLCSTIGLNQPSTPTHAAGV

COLO 205 = assay: Cytotoxicity against human COLO205 cells after 72 hrs by MTS assay; conditions: COLO 205, 72 h
A-375 = assay: Cytotoxicity against human A375 cells after 72 hrs by MTS assay; conditions: A-375, 72 h
[2] = Half life in human liver microsomes; assay type: ADME, Microsome
[3] = Half life in rat liver microsomes; assay type: ADME, Microsome
[4] = Clearance in rat at 1 mg/kg, iv and 5 mg/kg, po; assay type: ADME, organism-based; conditions: in vivo
Rattus norvegicus = assay: Dose normalized AUC in rat at 1 mg/kg, iv and 5 mg/kg, po; assay type: ADME, organism-based; conditions: in vivo
[5] = Volume of distribution at steady state in rat at 1 mg/kg, iv and 5 mg/kg, po; assay type: ADME, organism-based; conditions: in vivo, read-out: Vdss
[6] = Oral bioavailability in rat at 5 mg/kg; assay type: ADME, organism-based; conditions: in vivo
[7] = target: T1, Dual specificity mitogen-activated protein kinase kinase 1; assay: Inhibition of MEK1-mediated Erk1/2 phosphorylation in human HT-29 cells at 3 mg/kg plasma concentration measured after 4 hrs by in vivo pharmacodynamic model; assay type: organism-based; parameters: dose 3 mg/kg
Outline: (§1)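 In vivo pharmacodynamic study: p-ERK1/2 suppression measured 4 h after dosing across a dose response and related to compound plasma concentration.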

HL-60 = assay: Antitumor activity against human HL60 cells xenograft model assessed as inhibition of tumor regression at 10 mg/kg, po; assay type: functional, organism-based; parameters: dose 10 mg/kg
Outline: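 HL-60 (NRAS) xenograft; compound given orally once daily at maximum tolerated dose over days 12–25 after tumor implant; tumor response followed versus control, complete regressions counted per group.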

[8] = target: Tyrosine-protein kinase ABL1 (Homo sapiens) (UniProt P00519); assay: Inhibition of ABL1 at 10 uM
[9] = target: RAC-gamma serine/threonine-protein kinase (Homo sapiens) (UniProt Q9Y243); assay: Inhibition of AKT3 at 10 uM
RAC-gamma serine/threonine-protein kinase (Homo sapiens), sequence (Q9Y243 whole entry): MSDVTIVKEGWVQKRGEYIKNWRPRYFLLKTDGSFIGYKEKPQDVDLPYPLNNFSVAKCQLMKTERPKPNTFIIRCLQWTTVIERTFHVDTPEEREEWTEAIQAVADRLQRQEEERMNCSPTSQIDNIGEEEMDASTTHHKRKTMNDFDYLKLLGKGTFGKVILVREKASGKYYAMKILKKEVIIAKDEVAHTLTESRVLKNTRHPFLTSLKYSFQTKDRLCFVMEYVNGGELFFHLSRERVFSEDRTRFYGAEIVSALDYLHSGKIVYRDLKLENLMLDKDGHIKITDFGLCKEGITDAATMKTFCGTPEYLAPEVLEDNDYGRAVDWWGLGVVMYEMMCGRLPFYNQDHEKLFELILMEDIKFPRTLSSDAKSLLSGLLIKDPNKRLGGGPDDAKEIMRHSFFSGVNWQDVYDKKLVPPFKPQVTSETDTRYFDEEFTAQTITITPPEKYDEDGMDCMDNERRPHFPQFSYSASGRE

[10] = target: RAF proto-oncogene serine/threonine-protein kinase (Homo sapiens) (UniProt P04049); assay: Inhibition of c-RAF at 10 uM
RAF proto-oncogene serine/threonine-protein kinase (Homo sapiens), sequence (P04049 whole entry): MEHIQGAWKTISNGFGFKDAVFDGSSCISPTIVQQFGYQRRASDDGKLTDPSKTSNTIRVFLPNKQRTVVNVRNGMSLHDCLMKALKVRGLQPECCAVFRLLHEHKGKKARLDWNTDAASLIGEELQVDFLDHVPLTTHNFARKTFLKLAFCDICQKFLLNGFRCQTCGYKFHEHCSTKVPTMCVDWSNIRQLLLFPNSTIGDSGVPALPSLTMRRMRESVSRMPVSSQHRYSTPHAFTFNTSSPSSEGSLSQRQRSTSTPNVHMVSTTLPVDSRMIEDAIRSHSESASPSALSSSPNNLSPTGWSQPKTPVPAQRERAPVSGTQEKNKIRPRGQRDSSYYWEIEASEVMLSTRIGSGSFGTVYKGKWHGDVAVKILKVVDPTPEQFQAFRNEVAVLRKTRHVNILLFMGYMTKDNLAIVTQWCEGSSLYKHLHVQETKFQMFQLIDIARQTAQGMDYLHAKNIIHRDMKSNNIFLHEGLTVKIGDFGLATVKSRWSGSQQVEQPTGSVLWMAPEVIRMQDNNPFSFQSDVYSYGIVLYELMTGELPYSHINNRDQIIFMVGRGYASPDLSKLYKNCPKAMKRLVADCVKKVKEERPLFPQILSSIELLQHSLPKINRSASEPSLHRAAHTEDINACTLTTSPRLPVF

[11] = target: Calcium/calmodulin-dependent protein kinase type 1D (Homo sapiens) (UniProt Q8IU85); assay: Inhibition of CAMK1delta at 10 uM
Calcium/calmodulin-dependent protein kinase type 1D (Homo sapiens), sequence (Q8IU85 whole entry, looked up): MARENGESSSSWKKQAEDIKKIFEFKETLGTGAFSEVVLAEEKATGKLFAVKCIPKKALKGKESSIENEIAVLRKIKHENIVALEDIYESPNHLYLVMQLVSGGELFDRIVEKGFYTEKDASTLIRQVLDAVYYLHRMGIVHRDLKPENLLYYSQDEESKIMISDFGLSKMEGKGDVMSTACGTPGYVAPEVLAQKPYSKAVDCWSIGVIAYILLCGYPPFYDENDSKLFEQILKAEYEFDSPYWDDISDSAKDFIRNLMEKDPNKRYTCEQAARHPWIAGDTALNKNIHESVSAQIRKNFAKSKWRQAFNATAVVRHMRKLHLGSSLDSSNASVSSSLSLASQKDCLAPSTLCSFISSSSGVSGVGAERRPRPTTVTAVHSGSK

[12] = target: Cyclin-dependent kinase 2/cyclin A (Homo sapiens) (UniProt P24941+P20248+P78396); assay: Inhibition of CDK2/cyclin A at 10 uM; assay type: protein-complex assay
[13] = target: Hepatocyte growth factor receptor (Homo sapiens) (UniProt P08581); assay: Inhibition of cMET at 10 uM
[14] = target: Proto-oncogene tyrosine-protein kinase Src (Homo sapiens) (UniProt P12931); assay: Inhibition of cSRC at 10 uM
Proto-oncogene tyrosine-protein kinase Src (Homo sapiens), sequence (P12931 2-536 limits assumed): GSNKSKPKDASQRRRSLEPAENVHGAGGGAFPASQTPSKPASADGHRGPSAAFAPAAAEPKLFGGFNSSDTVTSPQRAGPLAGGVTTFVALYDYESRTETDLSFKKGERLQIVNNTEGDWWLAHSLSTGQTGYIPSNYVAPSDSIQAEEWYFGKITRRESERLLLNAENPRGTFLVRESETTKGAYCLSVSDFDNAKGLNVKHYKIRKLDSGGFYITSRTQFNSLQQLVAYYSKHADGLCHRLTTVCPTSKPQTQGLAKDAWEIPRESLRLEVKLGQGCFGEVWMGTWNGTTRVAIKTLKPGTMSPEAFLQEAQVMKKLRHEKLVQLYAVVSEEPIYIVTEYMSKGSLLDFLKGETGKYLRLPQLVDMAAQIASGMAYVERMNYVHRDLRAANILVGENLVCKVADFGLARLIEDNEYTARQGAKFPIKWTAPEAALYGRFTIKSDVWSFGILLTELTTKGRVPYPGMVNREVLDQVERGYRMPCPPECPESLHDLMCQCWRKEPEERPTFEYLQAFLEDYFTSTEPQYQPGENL

[15] = target: Epidermal growth factor receptor (Homo sapiens) (UniProt P00533); assay: Inhibition of EGFR at 10 uM
Epidermal growth factor receptor (Homo sapiens), sequence (P00533 whole entry): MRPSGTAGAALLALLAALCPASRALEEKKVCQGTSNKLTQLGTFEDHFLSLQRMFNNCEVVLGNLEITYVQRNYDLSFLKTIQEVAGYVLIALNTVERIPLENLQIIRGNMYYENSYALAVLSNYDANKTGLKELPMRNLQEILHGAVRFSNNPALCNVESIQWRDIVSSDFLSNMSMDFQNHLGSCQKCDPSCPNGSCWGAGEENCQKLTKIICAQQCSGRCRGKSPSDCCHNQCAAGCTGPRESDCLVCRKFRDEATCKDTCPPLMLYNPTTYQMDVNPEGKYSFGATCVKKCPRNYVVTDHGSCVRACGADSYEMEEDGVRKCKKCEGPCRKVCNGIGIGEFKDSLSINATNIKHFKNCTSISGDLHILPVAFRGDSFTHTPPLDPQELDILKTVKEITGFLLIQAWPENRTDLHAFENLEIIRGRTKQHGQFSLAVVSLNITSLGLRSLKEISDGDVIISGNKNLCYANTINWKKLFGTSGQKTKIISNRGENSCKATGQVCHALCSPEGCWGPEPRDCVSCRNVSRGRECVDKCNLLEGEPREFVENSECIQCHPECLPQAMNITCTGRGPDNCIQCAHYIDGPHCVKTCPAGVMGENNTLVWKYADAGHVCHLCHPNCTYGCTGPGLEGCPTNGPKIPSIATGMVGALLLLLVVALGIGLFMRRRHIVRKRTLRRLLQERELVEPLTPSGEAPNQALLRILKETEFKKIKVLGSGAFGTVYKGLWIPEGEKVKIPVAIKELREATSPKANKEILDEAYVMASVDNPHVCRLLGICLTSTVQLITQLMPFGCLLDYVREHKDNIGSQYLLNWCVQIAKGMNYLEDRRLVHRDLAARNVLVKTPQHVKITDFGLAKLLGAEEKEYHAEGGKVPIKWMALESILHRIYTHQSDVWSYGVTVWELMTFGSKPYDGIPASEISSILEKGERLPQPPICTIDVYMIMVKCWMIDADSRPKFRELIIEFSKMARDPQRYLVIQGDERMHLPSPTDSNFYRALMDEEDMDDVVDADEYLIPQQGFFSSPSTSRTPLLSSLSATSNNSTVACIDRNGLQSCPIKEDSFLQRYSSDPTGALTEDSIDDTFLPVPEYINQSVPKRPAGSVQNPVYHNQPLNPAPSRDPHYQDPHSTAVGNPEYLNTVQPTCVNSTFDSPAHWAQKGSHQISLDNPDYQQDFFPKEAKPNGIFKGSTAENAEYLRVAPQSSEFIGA

[16] = target: Glycogen synthase kinase-3 beta (Homo sapiens) (UniProt P49841); assay: Inhibition of GSK3beta at 10 uM
Glycogen synthase kinase-3 beta (Homo sapiens), sequence (P49841 whole entry, looked up): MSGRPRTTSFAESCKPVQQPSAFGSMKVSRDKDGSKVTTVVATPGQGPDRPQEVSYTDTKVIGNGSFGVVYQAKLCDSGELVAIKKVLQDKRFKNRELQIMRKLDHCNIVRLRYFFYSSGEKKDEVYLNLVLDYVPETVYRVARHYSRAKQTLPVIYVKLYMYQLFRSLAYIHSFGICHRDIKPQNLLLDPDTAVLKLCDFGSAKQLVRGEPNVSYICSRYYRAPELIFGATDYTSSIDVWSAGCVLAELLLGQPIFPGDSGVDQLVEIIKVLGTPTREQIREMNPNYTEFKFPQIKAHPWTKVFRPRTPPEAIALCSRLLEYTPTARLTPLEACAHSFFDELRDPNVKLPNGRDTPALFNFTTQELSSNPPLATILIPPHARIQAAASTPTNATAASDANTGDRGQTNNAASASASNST

[17] = target: Insulin receptor (Homo sapiens) (UniProt P06213); assay: Inhibition of IR at 10 uM
[18] = target: T2, Tyrosine-protein kinase JAK3 (Homo sapiens) (UniProt P52333); assay: Inhibition of JAK3 at 10 uM
T2 sequence (whole entry): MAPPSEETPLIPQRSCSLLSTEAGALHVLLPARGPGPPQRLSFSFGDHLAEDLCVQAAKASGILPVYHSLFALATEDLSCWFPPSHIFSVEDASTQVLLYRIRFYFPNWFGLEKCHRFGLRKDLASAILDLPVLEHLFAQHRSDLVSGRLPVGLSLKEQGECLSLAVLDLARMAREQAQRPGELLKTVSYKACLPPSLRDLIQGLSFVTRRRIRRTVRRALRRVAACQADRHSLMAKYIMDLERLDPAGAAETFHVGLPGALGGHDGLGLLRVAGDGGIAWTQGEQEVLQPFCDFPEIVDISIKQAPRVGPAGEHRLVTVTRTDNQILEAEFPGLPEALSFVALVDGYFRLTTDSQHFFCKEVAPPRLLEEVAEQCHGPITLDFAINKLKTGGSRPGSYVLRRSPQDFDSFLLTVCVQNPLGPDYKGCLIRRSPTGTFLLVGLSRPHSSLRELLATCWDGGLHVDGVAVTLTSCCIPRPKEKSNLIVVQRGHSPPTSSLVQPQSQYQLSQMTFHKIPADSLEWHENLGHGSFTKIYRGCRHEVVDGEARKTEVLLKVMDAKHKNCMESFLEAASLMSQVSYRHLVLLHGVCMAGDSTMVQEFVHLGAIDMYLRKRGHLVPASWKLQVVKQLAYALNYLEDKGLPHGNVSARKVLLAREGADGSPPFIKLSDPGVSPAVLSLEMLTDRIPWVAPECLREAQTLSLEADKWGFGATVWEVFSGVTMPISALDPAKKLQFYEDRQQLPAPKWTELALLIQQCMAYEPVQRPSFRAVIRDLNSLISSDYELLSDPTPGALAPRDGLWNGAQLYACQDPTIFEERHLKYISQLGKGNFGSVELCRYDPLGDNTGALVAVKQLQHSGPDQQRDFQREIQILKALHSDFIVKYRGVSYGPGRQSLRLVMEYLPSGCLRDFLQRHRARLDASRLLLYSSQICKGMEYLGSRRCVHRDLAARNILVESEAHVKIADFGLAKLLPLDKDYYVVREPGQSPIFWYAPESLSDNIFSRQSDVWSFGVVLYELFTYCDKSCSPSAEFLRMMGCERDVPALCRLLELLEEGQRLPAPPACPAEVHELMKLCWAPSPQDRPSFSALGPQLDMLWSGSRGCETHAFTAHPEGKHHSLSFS

[19] = target: Mitogen-activated protein kinase 14 (Homo sapiens) (UniProt Q16539); assay: Inhibition of p38alpha at 10 uM
Mitogen-activated protein kinase 14 (Homo sapiens), sequence (Q16539 whole entry): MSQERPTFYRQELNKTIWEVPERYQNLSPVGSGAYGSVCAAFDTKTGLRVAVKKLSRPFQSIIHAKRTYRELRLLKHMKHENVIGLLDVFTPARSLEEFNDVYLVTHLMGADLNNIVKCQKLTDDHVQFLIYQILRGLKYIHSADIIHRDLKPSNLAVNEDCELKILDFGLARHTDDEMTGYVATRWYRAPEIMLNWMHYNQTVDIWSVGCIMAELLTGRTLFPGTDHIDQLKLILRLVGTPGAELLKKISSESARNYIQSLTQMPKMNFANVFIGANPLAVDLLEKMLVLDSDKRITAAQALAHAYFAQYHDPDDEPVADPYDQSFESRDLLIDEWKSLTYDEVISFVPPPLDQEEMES

[20] = target: Platelet-derived growth factor receptor beta (Homo sapiens) (UniProt P09619); assay: Inhibition of PDGFRbeta at 10 uM
[21] = target: Protein kinase C alpha type (Homo sapiens) (UniProt P17252); assay: Inhibition of PKCalpha at 10 uM
[22] = target: Serine/threonine-protein kinase PLK3 (Homo sapiens) (UniProt Q9H4B4); assay: Inhibition of PLK3 at 10 uM
[23] = target: Tyrosine-protein kinase SYK (Homo sapiens) (UniProt P43405); assay: Inhibition of Syk at 10 uM
[24] = target: Angiopoietin-1 receptor (Homo sapiens) (UniProt Q02763); assay: Inhibition of Tie2 at 10 uM
[25] = Inhibition of cytochrome P450 at 10 uM; assay type: ADME
[26] = target: 3-phosphoinositide-dependent protein kinase 1 (Homo sapiens) (UniProt O15530); assay: Inhibition of PDK1 at 10 uM
3-phosphoinositide-dependent protein kinase 1 (Homo sapiens), sequence (O15530 whole entry, looked up): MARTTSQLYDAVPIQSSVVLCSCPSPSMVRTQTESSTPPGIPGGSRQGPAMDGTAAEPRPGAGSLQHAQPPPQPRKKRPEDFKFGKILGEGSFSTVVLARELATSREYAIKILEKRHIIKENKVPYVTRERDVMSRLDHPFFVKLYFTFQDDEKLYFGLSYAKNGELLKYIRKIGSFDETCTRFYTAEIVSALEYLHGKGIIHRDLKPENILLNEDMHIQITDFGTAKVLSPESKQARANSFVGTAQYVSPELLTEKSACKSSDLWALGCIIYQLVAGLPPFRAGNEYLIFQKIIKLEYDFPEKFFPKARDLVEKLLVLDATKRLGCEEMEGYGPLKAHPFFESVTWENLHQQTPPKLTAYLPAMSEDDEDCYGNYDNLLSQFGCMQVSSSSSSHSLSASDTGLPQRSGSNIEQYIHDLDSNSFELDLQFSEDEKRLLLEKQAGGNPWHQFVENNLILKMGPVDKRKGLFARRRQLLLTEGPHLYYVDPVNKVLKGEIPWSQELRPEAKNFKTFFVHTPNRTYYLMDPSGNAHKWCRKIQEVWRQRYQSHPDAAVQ

[27] = target: T1, Dual specificity mitogen-activated protein kinase kinase 1; assay: Inhibition of MEK1-mediated Erk1/2 phosphorylation in human HT-29 cells at 30 mg/kg measured after 4 hrs by in vivo pharmacodynamic model; assay type: organism-based; parameters: dose 30 mg/kg; outline: as §1

Structure (SMILES) | pIC50 [1] | pEC50 (COLO 205) | pEC50 (A-375) | half-life [2] [min] | half-life [3] [min] | clearance [4] [mL/min/kg] | AUC/dose (Rattus norvegicus) [ng·h/mL/mg/kg] | Vd [5] [L/kg] | bioavailability [6] [%] | inhibition [8] | inhibition [9] | inhibition [10] | inhibition [11] | inhibition [12] | inhibition [13] | inhibition [14] | inhibition [15] | inhibition [16] | inhibition [17] | inhibition [18] | other results
Cc1c(Nc2ccc(I)cc2F)c(C(=O)NOCCO)c2n(c1=O)CCC2 | 7.42 | 9.00 | 8.70 | 99 | 40 | 21.4 | 204 | 0.971 | 29 | inactive | inactive | inactive | inactive | inactive | inactive | inactive | inactive | inactive | inactive | inactive | inhibition [7]: Active; inhibition (HL-60): Active; inhibition [19]: inactive; inhibition [20]: inactive; inhibition [21]: inactive; inhibition [22]: inactive; inhibition [23]: inactive; inhibition [24]: inactive; inhibition (INH) [25]: Not Active; inhibition [26]: inactive
C#Cc1ccc(Nc2c(C(=O)NOCCO)c3c(n2C)C(=O)CCC3)c(F)c1 | 7.49 | 8.00 | 7.82 | 34 | 38 | 5.9 | 1670 | 0.596 | 61 | inactive | inactive | inactive | inactive | inactive | inactive | inactive | inactive | inactive | inactive | inactive | inhibition [27]: Active; inhibition [19]: inactive; inhibition [20]: inactive; inhibition [21]: inactive; inhibition [22]: inactive; inhibition [23]: inactive; inhibition [24]: inactive; inhibition (INH) [25]: Not Active; inhibition [26]: inactive
Cn1c(Nc2ccc(I)cc2F)c(C(=O)NOC[C@H](O)CO)c2c1C(=O)CCC2 | 7.70 | 8.60 | 8.52 | 36 | 26 | 23.7 | 88 | 1.16 | 12 | inactive | inactive | inactive | inactive | inactive | inactive | inactive | inactive | inactive | inactive | inactive | inhibition [19]: inactive; inhibition [20]: inactive; inhibition [21]: inactive; inhibition [22]: inactive; inhibition [23]: inactive; inhibition [24]: inactive; inhibition (INH) [25]: Not Active; inhibition [26]: inactive
